Measurements reported in ChEMBL document CHEMBL1155468, “Syntheses and evaluation of anticonvulsant profile and teratogenicity of novel amide derivatives of branched aliphatic carboxylic acids with 4-aminobenzensulfonamide” (J Med Chem, 2010).
Activity calls are given as the source filed them. The rule behind the calls is not given here.

Columns and labels:
Mus musculus [1] = test: Teratogenic effect in SWV mouse assessed as resorptions at 141 mg/kg, ip administered on morning of day 8 of gestation; assay type: toxicity, organism-based; design: dose 141 mg/kg, route intraperitoneal; conditions: in vivo
In short: (§1)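 SWV inbred mice: two-month-old nulligravid females mated overnight with males and checked for vaginal plugs next morning; gestation onset taken as 10 p.m. the previous night. On gestation day 8.5 each dam got one ip injection, 0.55–2.7 mmol/kg, in 25% aqueous Cremophor EL (vehicle controls dosed alike), 10 μL/g body weight. Litters and implants tallied; resorptions and live fetuses reported as counts with percentages.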

Mus musculus [2] = test: Anticonvulsant activity in CF1 albino mouse assessed as inhibition of maximal electroshock-induced seizures at 30 mg/kg, ip after 0.5 hrs; assay type: functional, organism-based; design: dose 30 mg/kg
In short: (§2)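 Test compounds suspended in 0.5% methylcellulose and given ip to adult male CF no. 1 albino mice (18-25 g) at 0.01 mL/g body weight before maximal electroshock challenge.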

Rattus norvegicus [3] = test: Anticonvulsant activity in po dosed rat assessed as inhibition of maximal electroshock-induced seizures
Mus musculus [4] = test: Anticonvulsant activity in CF1 albino mouse assessed as inhibition of maximal electroshock-induced seizures at 30 mg/kg, ip after 4 hrs; assay type: functional, organism-based; design: dose 30 mg/kg; in short: as §2
Mus musculus [5] = test: Anticonvulsant activity in CF1 albino mouse assessed as inhibition of subcutaneous pentylenetetrazole-induced seizures at 100 mg/kg, ip after 4 hrs; assay type: functional, organism-based; design: dose 100 mg/kg
In short: (§3)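 Adult male CF no. 1 albino mice (18-25 g) dosed ip with compound suspended in 0.5% methylcellulose (0.01 mL/g). Convulsant: pentylenetetrazol dissolved in 0.9% saline as a 0.85% solution for mice, given subcutaneously.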

Rattus norvegicus [6] = organism: Rattus norvegicus; test: Protective index, ratio of TD50 for rat to ED50 for maximal electroshock-induced rat seizure model
Mus musculus [7] = test: Neurotoxicity in CF1 albino mouse assessed as motor impairment at 300 mg/kg, ip after 4 hrs; assay type: toxicity, organism-based; design: dose 300 mg/kg, route intraperitoneal; conditions: in vivo
Mus musculus [8] = test: Teratogenic effect in SWV mouse assessed as live fetuses at 141 mg/kg, ip administered on morning of day 8 of gestation; assay type: toxicity, organism-based; design: dose 141 mg/kg, route intraperitoneal; conditions: in vivo
In short: (§4)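 Two-month-old nulligravid SWV females were mated overnight and checked for vaginal plugs the next morning; gestation onset was set at 10 p.m. the previous night. On gestation day 8.5, each dam received a single ip injection (0.55-2.7 mmol/kg range) or vehicle (25% aqueous Cremophor EL) at 10 μL/g body weight. Litters were scored for implants, resorptions, live and dead fetuses, and fetuses with neural tube defects.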

Mus musculus [9] = test: Anticonvulsant activity in CF1 albino mouse assessed as inhibition of maximal electroshock-induced seizures at 300 mg/kg, ip after 4 hrs; assay type: functional, organism-based; design: dose 300 mg/kg; in short: as §2
Rattus norvegicus [10] = test: Anticonvulsant activity in Sprague-Dawley rat assessed as inhibition of maximal electroshock-induced seizures at 30 mg/kg, po after 4 hrs
Mus musculus [11] = test: Anticonvulsant activity in CF1 albino mouse assessed as inhibition of subcutaneous pentylenetetrazole-induced seizures at 300 mg/kg, ip after 4 hrs; assay type: functional, organism-based; design: dose 300 mg/kg; in short: as §3
Mus musculus [12] = test: Anticonvulsant activity in CF1 albino mouse assessed as inhibition of subcutaneous pentylenetetrazole-induced seizures at 100 mg/kg, ip after 0.5 hrs; assay type: functional, organism-based; design: dose 100 mg/kg; in short: as §3
Mus musculus [13] = test: Neurotoxicity in CF1 albino mouse assessed as motor impairment at 100 mg/kg, ip after 4 hrs; assay type: toxicity, organism-based; design: dose 100 mg/kg, route intraperitoneal; conditions: in vivo
Mus musculus [14] = test: Teratogenic effect in SWV mouse assessed as resorptions at 462 mg/kg, ip administered on morning of day 8 of gestation; assay type: toxicity, organism-based; design: dose 462 mg/kg, route intraperitoneal; conditions: in vivo; in short: as §1
Mus musculus [15] = test: Anticonvulsant activity in CF1 albino mouse assessed as inhibition of subcutaneous pentylenetetrazole-induced seizures at 30 mg/kg, ip after 0.5 hrs; assay type: functional, organism-based; design: dose 30 mg/kg; in short: as §3
Mus musculus [16] = test: Teratogenic effect in SWV mouse assessed as resorptions at 279 mg/kg, ip administered on morning of day 8 of gestation; assay type: toxicity, organism-based; design: dose 279 mg/kg, route intraperitoneal; conditions: in vivo; in short: as §1
Rattus norvegicus [17] = test: Neurotoxicity in Sprague-Dawley rat assessed as motor impairment at 30 mg/kg, po after 0.25 to 4 hrs; conditions: in vivo
Mus musculus [18] = test: Teratogenic effect in SWV mouse assessed as live fetuses at 279 mg/kg, ip administered on morning of day 8 of gestation; assay type: toxicity, organism-based; design: dose 279 mg/kg, route intraperitoneal; conditions: in vivo; in short: as §4
Mus musculus [19] = test: Anticonvulsant activity in CF1 albino mouse assessed as inhibition of subcutaneous pentylenetetrazole-induced seizures at 300 mg/kg, ip after 0.5 hrs; assay type: functional, organism-based; design: dose 300 mg/kg; in short: as §3
Mus musculus [20] = test: Anticonvulsant activity in CF1 albino mouse assessed as inhibition of maximal electroshock-induced seizures at 100 mg/kg, ip after 4 hrs; assay type: functional, organism-based; design: dose 100 mg/kg; in short: as §2
Rattus norvegicus [21] = test: Anticonvulsant activity in Sprague-Dawley rat assessed as inhibition of maximal electroshock-induced seizures at 30 mg/kg, po after 2 hrs
Mus musculus [22] = test: Anticonvulsant activity in CF1 albino mouse assessed as inhibition of subcutaneous pentylenetetrazole-induced seizures at 30 mg/kg, ip after 4 hrs; assay type: functional, organism-based; design: dose 30 mg/kg; in short: as §3
Mus musculus [23] = test: Teratogenic effect in SWV mouse assessed as live fetuses at 462 mg/kg, ip administered on morning of day 8 of gestation; assay type: toxicity, organism-based; design: dose 462 mg/kg, route intraperitoneal; conditions: in vivo; in short: as §1
Mus musculus [24] = test: Anticonvulsant activity in CF1 albino mouse assessed as inhibition of maximal electroshock-induced seizures at 100 mg/kg, ip after 0.5 hrs; assay type: functional, organism-based; design: dose 100 mg/kg; in short: as §2
Mus musculus [25] = test: Neurotoxicity in CF1 albino mouse assessed as motor impairment at 30 mg/kg, ip after 4 hrs; assay type: toxicity, organism-based; design: dose 30 mg/kg, route intraperitoneal; conditions: in vivo
Mus musculus [26] = test: Anticonvulsant activity in CF1 albino mouse assessed as inhibition of maximal electroshock-induced seizures at 300 mg/kg, ip after 0.5 hrs; assay type: functional, organism-based; design: dose 300 mg/kg; in short: as §2
Mus musculus [27] = test: Teratogenic effect in SWV mouse assessed as fetuses with neural tube deffects at 462 mg/kg, ip administered on morning of day 8 of gestation; assay type: toxicity, organism-based; design: dose 462 mg/kg, route intraperitoneal; conditions: in vivo; in short: as §4
Mus musculus [28] = test: Teratogenic effect in SWV mouse assessed as fetuses with neural tube deffects at 279 mg/kg, ip administered on morning of day 8 of gestation; assay type: toxicity, organism-based; design: dose 279 mg/kg, route intraperitoneal; conditions: in vivo; in short: as §4
Rattus norvegicus [29] = test: Anticonvulsant activity in Sprague-Dawley rat assessed as inhibition of maximal electroshock-induced seizures at 30 mg/kg, po after 1 hr

In the case of CCC(C)C(=O)Nc1ccc(S(N)(=O)=O)cc1 (centres undefined), the Activity (Mus musculus [1]) is reported as 8.2%, the Activity (Mus musculus [2]) is reported as “Active” and the ED50 (Rattus norvegicus [3]) is reported as 7.6 mg/kg. The Activity (Mus musculus [4]) was “Active”, the Activity (Mus musculus [5]) was “inactive” and the “Ratio TD50/ED50” value (Rattus norvegicus [6]) was over 65.7. For the same compound, the Activity (Mus musculus [7]) was “Non-toxic”, the Activity (Mus musculus [8]) was 91.8% and the Activity (Mus musculus [9]) was “Active”. For the same compound, the Activity (Rattus norvegicus [10]) was “Active”, the Activity (Mus musculus [11]) was “inactive” and the Activity (Mus musculus [12]) was “inactive”. For the same compound, the Activity (Mus musculus [13]) was “Non-toxic”, the Activity (Mus musculus [14]) was 49.1% and the Activity (Mus musculus [15]) was “inactive”. The Activity (Mus musculus [16]) was 8.8%, the Activity (Rattus norvegicus [17]) was “Non-toxic” and the Activity (Mus musculus [18]) was 91.2%. For the same compound, the Activity (Mus musculus [19]) was “inactive”, the Activity (Mus musculus [20]) was “Active” and the Activity (Rattus norvegicus [21]) was “Active”. For the same compound, the Activity (Mus musculus [22]) was “inactive”, the Activity (Mus musculus [23]) was 50.9% and the Activity (Mus musculus [24]) was “Active”. For the same compound, the Activity (Mus musculus [25]) was “Non-toxic”, the Activity (Mus musculus [26]) was “Active” and the Activity (Mus musculus [27]) was 25.4%. The Activity (Mus musculus [28]) was 4.4% and the Activity (Rattus norvegicus [29]) was “Active”.
